Experimental data taken from ChEMBL document CHEMBL1152649, “Synthesis, cytotoxicity and human telomerase inhibition activities of a series of 1,2-heteroannelated anthraquinones and anthra[1,2-d]imidazole-6,11-dione homologues” (2009).
The source made the active and inactive calls. The calls are words filed in the database; no cut-off is given here.

What was measured:
[1] = Cytotoxicity against human H1299 cells at 1 uM after 48 hrs by MTT assay; format: functional; details: NCI-H1299, 48 h
How it was run: (§1)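 H1299 non-small cell lung cancer cells were grown in RPMI 1640 with 10% FBS, penicillin and streptomycin at 37 °C under 5% CO2. About 2 × 10³ cells per well were seeded and left 24 h. Compounds were dissolved fresh in DMSO, diluted into complete medium and applied for 48 h. MTT was then added for 4 h at 37 °C, followed by lysis buffer (20% SDS, 50% DMF) for 16 h, and absorbance was read at 550 nm.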

[2] = Cytotoxicity against human H1299 cells at 10 uM after 48 hrs by MTT assay; format: functional; details: NCI-H1299, 48 h; how it was run: as §1
[3] = Cytotoxicity against human H1299 cells at 100 uM after 48 hrs by MTT assay; format: functional; details: NCI-H1299, 48 h; how it was run: as §1
[4] = target: Telomerase reverse transcriptase (Homo sapiens) (UniProt O14746); test: Inhibition of telomerase in human H1299 cells up to 100 uM by TRAP assay; format: cell-based
Sequence of Telomerase reverse transcriptase (Homo sapiens) (O14746 whole entry): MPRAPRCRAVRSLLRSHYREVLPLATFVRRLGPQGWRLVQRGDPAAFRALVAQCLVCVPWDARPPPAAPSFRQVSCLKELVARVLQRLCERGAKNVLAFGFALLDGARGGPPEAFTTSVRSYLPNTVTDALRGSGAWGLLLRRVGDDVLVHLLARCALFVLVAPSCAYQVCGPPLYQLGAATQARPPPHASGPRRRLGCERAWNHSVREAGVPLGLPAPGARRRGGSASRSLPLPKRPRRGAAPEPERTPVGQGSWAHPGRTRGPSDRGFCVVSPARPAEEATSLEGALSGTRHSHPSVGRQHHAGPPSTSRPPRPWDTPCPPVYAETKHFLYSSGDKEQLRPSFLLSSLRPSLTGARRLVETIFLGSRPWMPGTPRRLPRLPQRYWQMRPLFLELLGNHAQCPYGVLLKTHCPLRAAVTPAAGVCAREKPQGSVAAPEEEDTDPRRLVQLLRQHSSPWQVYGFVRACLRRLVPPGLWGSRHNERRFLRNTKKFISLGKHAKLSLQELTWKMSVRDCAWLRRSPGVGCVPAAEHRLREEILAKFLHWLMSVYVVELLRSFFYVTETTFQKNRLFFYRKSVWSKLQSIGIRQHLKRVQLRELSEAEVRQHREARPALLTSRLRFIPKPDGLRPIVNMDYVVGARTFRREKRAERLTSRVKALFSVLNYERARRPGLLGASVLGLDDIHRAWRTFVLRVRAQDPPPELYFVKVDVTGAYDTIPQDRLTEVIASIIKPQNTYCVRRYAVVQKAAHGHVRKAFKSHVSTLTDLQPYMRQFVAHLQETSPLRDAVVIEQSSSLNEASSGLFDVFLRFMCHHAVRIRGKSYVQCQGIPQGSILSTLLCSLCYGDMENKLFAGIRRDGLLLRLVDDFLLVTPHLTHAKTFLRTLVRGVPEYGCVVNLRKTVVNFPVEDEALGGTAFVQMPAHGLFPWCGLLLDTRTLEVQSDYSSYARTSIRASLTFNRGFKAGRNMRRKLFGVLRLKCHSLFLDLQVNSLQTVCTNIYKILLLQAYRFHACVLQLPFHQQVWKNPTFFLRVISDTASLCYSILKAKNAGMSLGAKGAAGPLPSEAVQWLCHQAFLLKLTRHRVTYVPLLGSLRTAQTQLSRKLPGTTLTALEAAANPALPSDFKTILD
How it was run: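 PCR-based telomeric repeat amplification protocol (TRAP). The telomerase source was total lysate of H1299 lung cancer cells, with protein measured against BSA standards. Controls were extract without inhibitor and RNase A-treated extract.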

[5] = tested on: A549; test: Antiproliferative activity against human A549 cells assessed as cell growth at 10 uM; format: functional; details: read-out: Activity
How it was run: (§2)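 NCI 60 cell line panel, single-dose screen (10^-5 M) run by the developmental therapeutics program protocol. Results are given as growth percent of treated cells relative to untreated control cells for each line.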

[6] = tested on: EKVX; test: Antiproliferative activity against human EKVX cells assessed as cell growth at 10 uM; format: functional; details: read-out: Activity; how it was run: as §2
[7] = tested on: HOP-62; test: Antiproliferative activity against human HOP62 cells assessed as cell growth at 10 uM; format: functional; details: read-out: Activity; how it was run: as §2
[8] = Antiproliferative activity against human Hs 578T cells assessed as cell growth at 10 uM; format: functional; details: read-out: Activity; how it was run: as §2
[9] = tested on: MCF7; test: Antiproliferative activity against human MCF7 cells assessed as cell growth at 10 uM; format: functional; details: read-out: Activity; how it was run: as §2
[10] = tested on: NCI/ADR-RES; test: Antiproliferative activity against human NCI/ADR-RES cells assessed as cell growth at 10 uM; format: functional; details: read-out: Activity; how it was run: as §2
[11] = tested on: T47D; test: Antiproliferative activity against human T47D cells assessed as cell growth at 10 uM; format: functional; details: read-out: Activity
How it was run: (§3)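 NCI 60 cell line panel, single dose (10^-5 M), run per the Developmental Therapeutics Program protocol (one dose mean graph). Each result is the growth percentage of treated cells relative to untreated control cells.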

[12] = tested on: OVCAR-3; test: Antiproliferative activity against human OVCAR-3 cells assessed as cell growth at 10 uM; format: functional; details: read-out: Activity; how it was run: as §2
[13] = tested on: OVCAR-5; test: Antiproliferative activity against human OVCAR5 cells assessed as cell growth at 10 uM; format: functional; details: read-out: Activity; how it was run: as §2
[14] = tested on: OVCAR-8; test: Antiproliferative activity against human OVCAR8 cells assessed as cell growth at 10 uM; format: functional; details: read-out: Activity; how it was run: as §2
[15] = tested on: SK-OV-3; test: Antiproliferative activity against human SKOV3 cells assessed as cell growth at 10 uM; format: functional; details: read-out: Activity; how it was run: as §2
[16] = tested on: CCRF-CEM; test: Antiproliferative activity against human CCRF-CEM cells assessed as cell growth at 10 uM; format: functional; details: read-out: Activity; how it was run: as §2
[17] = tested on: HL-60(TB); test: Antiproliferative activity against human HL-60(TB) cells assessed as cell growth at 10 uM; format: functional; details: read-out: Activity
How it was run: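 NCI Developmental Therapeutics Program 60-cell-line one-dose screen at 10^-5 M. Readout is growth percentage of treated cells relative to untreated control cells.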

[18] = tested on: K562; test: Antiproliferative activity against human K562 cells assessed as cell growth at 10 uM; format: functional; details: read-out: Activity; how it was run: as §2
[19] = Antiproliferative activity against human RPMI8266 cells assessed as cell growth at 10 uM; format: functional; details: read-out: Activity; how it was run: as §2
[20] = tested on: SR; test: Antiproliferative activity against human SR cells assessed as cell growth at 10 uM; format: functional; details: read-out: Activity; how it was run: as §3
[21] = tested on: 786-0; test: Antiproliferative activity against human 786-0 cells assessed as cell growth at 10 uM; format: functional; details: read-out: Activity; how it was run: as §2
[22] = tested on: A498; test: Antiproliferative activity against human A498 cells assessed as cell growth at 10 uM; format: functional; details: read-out: Activity; how it was run: as §2
[23] = tested on: SN12C; test: Antiproliferative activity against human SN12C cells assessed as cell growth at 10 uM; format: functional; details: read-out: Activity; how it was run: as §2
[24] = tested on: TK-10; test: Antiproliferative activity against human TK10 cells assessed as cell growth at 10 uM; format: functional; details: read-out: Activity; how it was run: as §3
[25] = tested on: M14; test: Antiproliferative activity against human M14 cells assessed as cell growth at 10 uM; format: functional; details: read-out: Activity; how it was run: as §2
[26] = tested on: Malme-3M; test: Antiproliferative activity against human MALME-3M cells assessed as cell growth at 10 uM; format: functional; details: read-out: Activity; how it was run: as §2
[27] = tested on: SK-MEL-2; test: Antiproliferative activity against human SK-MEL-2 cells assessed as cell growth at 10 uM; format: functional; details: read-out: Activity; how it was run: as §2
[28] = tested on: SK-MEL-28; test: Antiproliferative activity against human SK-MEL-28 cells assessed as cell growth at 10 uM; format: functional; details: read-out: Activity; how it was run: as §2
[29] = tested on: SK-MEL-5; test: Antiproliferative activity against human SK-MEL-5 cells assessed as cell growth at 10 uM; format: functional; details: read-out: Activity; how it was run: as §2
[30] = tested on: DU-145; test: Antiproliferative activity against human DU145 cells assessed as cell growth at 10 uM; format: functional; details: read-out: Activity; how it was run: as §2
[31] = tested on: PC-3; test: Antiproliferative activity against human PC3 cells assessed as cell growth at 10 uM; format: functional; details: read-out: Activity; how it was run: as §2
[32] = tested on: SF-295; test: Antiproliferative activity against human SF295 cells assessed as cell growth at 10 uM; format: functional; details: read-out: Activity; how it was run: as §2
[33] = tested on: SNB-19; test: Antiproliferative activity against human SNB19 cells assessed as cell growth at 10 uM; format: functional; details: read-out: Activity; how it was run: as §2
[34] = tested on: U-251; test: Antiproliferative activity against human U251 cells assessed as cell growth at 10 uM; format: functional; details: read-out: Activity; how it was run: as §3
[35] = tested on: HOP-92; test: Antiproliferative activity against human HOP92 cells assessed as cell growth at 10 uM; format: functional; details: read-out: Activity; how it was run: as §2
[36] = tested on: NCI-H226; test: Antiproliferative activity against human NCI-H226 cells assessed as cell growth at 10 uM; format: functional; details: read-out: Activity; how it was run: as §2
[37] = tested on: NCI-H23; test: Antiproliferative activity against human NCI-H23 cells assessed as cell growth at 10 uM; format: functional; details: read-out: Activity; how it was run: as §2
[38] = tested on: NCI-H322M; test: Antiproliferative activity against human NCI-H322M cells assessed as cell growth at 10 uM; format: functional; details: read-out: Activity; how it was run: as §2
[39] = tested on: NCI-H460; test: Antiproliferative activity against human NCI-H460 cells assessed as cell growth at 10 uM; format: functional; details: read-out: Activity; how it was run: as §2
[40] = tested on: COLO 205; test: Antiproliferative activity against human COLO205 cells assessed as cell growth at 10 uM; format: functional; details: read-out: Activity; how it was run: as §2
[41] = tested on: HCC 2998; test: Antiproliferative activity against human HCC2998 cells assessed as cell growth at 10 uM; format: functional; details: read-out: Activity; how it was run: as §2
[42] = tested on: HT-29; test: Antiproliferative activity against human HT-29 cells assessed as cell growth at 10 uM; format: functional; details: read-out: Activity; how it was run: as §2
[43] = target: Telomerase reverse transcriptase (Homo sapiens) (UniProt O14746); test: Inhibition of TERT in human H1299 cells assessed as residual transcriptional activity at 1 uM after 24 hrs by SEAP reporter gene assay; values are per cent of control
[44] = target: Telomerase reverse transcriptase (Homo sapiens) (UniProt O14746); test: Inhibition of TERT in human H1299 cells assessed as residual transcriptional activity at 100 uM after 24 hrs by SEAP reporter gene assay; values are per cent of control

## O=C1c2ccccc2C(=O)c2c1ccc1nc(-c3ccc(Br)cc3)[nH]c21
[1]
  viability at 1 µM: 96%
[2]
  viability at 10 µM: 85%
[3]
  viability at 100 µM: 20%
[4]
  inhibition: inactive
[5]
  growth at 10 µM: 95%
[6]
  growth at 10 µM: 82.7%
[7]
  growth at 10 µM: 104%
[8]
  growth at 10 µM: 181%
[9]
  growth at 10 µM: 75.3%
[10]
  growth at 10 µM: 93.7%
[11]
  growth at 10 µM: 97.3%
[12]
  growth at 10 µM: 100%
[13]
  growth at 10 µM: 93.2%
[14]
  growth at 10 µM: 96.3%
[15]
  growth at 10 µM: 105%
[16]
  growth at 10 µM: 98.7%
[17]
  growth at 10 µM: 100%
[18]
  growth at 10 µM: 109%
[19]
  growth at 10 µM: 95.2%
[20]
  growth at 10 µM: 92.4%
[21]
  growth at 10 µM: 111%
[22]
  growth at 10 µM: 117%
[23]
  growth at 10 µM: 112%
[24]
  growth at 10 µM: 280%
[25]
  growth at 10 µM: 102%
[26]
  growth at 10 µM: 224%
[27]
  growth at 10 µM: 72.2%
[28]
  growth at 10 µM: 131%
[29]
  growth at 10 µM: 87.1%
[30]
  growth at 10 µM: 113%
[31]
  growth at 10 µM: 88.7%
[32]
  growth at 10 µM: 119%
[33]
  growth at 10 µM: 101%
[34]
  growth at 10 µM: 105%
[35]
  growth at 10 µM: 83.5%
[36]
  growth at 10 µM: 103%
[37]
  growth at 10 µM: 93.1%
[38]
  growth at 10 µM: 167%
[39]
  growth at 10 µM: 96.2%
[40]
  growth at 10 µM: 110%
[41]
  growth at 10 µM: 98.1%
[42]
  growth at 10 µM: 98.8%
[43]
  residual activity: 89%
[44]
  residual activity: 36%
